The values below come from ChEMBL document CHEMBL1142725, “Synthesis and discovery of pyrazine-pyridine biheteroaryl as a novel series of potent vascular endothelial growth factor receptor-2 inhibitors” (J Med Chem, 2005).

For orientation: IC50 means the point on the concentration scale where inhibition reaches its midpoint.

SMILES strings stand for the structures.

Experiment [1] concerns the target Vascular endothelial growth factor receptor 2 (Homo sapiens, UniProt P35968). The experiment in a line: Inhibition of human vascular endothelial growth factor receptor 2.
Experiment [2] deals with Cyclin-dependent kinase 1 (Homo sapiens, UniProt P06493). Briefly: Inhibition of human cyclin-dependent kinase 1.
The target of experiment [3] is Protein kinase C beta type (Homo sapiens, UniProt P05771). The experiment in a line: Inhibition of protein kinase C beta 2.
Another experiment concerns the target Casein kinase II (Homo sapiens, UniProt P19784+P67870+P68400). Briefly: Inhibition of casein kinase II. It is filed as protein-complex assay.
For experiment [4], the target named is cAMP-dependent protein kinase (PKA) (Homo sapiens, UniProt P22694+P17612+P22612). Briefly: Inhibition of protein kinase A. It is filed as protein assay.
Experiment [5] has as its target Cyclin-dependent kinase 4 (Homo sapiens, UniProt P11802). The experiment in a line: Inhibition of cyclin-dependent kinase 4.
For experiment [6], the target named is Mitogen-activated protein kinase 1 (Homo sapiens, UniProt P28482). Briefly: Inhibition of mitogen activated protein kinase (ERK2).
Experiment [7] has as its target Fibroblast growth factor receptor 2 (Homo sapiens, UniProt P21802). The experiment in a line: Inhibition of fibroblast growth factor receptor 2.
The target of experiment [8] is Vascular endothelial growth factor receptor (Homo sapiens, UniProt P17948+P35916+P35968). The experiment in a line: Inhibition of VEGF-stimulated human umbilical vein endothelial cell proliferation. The class given is functional, cell-based. The procedure, abridged: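 HUVEC trypsinized and seeded in F-12K with 0.2% heat-inactivated FBS, stimulated with 2 ng/well VEGF with or without compound. BrdU added 24 h after VEGF, then incubated another 20-24 h. Incorporation read by BrdU cell-proliferation ELISA.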

The subject of another experiment is HeLa. Briefly: Inhibitory concentration against Proliferation of HeLa cells (cervical adenocarcinoma). The class given is functional, cell-based. The following applies: Homo sapiens. The procedure, abridged:
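HeLa cells grown in MEM with 0.1 mM nonessential amino acids, 1 mM pyruvate, 2 mM L-glutamine and 10% FCS at 37 °C, 5% CO2. Seeded in scintillating microplates in complete medium and incubated 24 h. Compound added for 24 h, then 0.2 µCi methyl-[14C]thymidine per well for a further 24 h.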

Experiment [9] addresses Protein kinase C gamma type (Homo sapiens, UniProt P05129). Briefly: Inhibition of protein kinase C gamma.

Sequence of Cyclin-dependent kinase 1 (P06493 whole entry): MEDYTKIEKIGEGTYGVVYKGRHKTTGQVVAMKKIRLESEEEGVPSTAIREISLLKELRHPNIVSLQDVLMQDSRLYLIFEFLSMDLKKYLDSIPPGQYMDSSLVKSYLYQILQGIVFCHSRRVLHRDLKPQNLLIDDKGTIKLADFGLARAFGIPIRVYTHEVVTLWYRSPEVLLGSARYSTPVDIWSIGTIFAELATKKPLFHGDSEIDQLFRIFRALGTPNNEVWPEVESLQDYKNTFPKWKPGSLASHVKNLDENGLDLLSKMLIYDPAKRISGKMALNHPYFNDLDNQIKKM
Sequence of Vascular endothelial growth factor receptor 2 (P35968 whole entry): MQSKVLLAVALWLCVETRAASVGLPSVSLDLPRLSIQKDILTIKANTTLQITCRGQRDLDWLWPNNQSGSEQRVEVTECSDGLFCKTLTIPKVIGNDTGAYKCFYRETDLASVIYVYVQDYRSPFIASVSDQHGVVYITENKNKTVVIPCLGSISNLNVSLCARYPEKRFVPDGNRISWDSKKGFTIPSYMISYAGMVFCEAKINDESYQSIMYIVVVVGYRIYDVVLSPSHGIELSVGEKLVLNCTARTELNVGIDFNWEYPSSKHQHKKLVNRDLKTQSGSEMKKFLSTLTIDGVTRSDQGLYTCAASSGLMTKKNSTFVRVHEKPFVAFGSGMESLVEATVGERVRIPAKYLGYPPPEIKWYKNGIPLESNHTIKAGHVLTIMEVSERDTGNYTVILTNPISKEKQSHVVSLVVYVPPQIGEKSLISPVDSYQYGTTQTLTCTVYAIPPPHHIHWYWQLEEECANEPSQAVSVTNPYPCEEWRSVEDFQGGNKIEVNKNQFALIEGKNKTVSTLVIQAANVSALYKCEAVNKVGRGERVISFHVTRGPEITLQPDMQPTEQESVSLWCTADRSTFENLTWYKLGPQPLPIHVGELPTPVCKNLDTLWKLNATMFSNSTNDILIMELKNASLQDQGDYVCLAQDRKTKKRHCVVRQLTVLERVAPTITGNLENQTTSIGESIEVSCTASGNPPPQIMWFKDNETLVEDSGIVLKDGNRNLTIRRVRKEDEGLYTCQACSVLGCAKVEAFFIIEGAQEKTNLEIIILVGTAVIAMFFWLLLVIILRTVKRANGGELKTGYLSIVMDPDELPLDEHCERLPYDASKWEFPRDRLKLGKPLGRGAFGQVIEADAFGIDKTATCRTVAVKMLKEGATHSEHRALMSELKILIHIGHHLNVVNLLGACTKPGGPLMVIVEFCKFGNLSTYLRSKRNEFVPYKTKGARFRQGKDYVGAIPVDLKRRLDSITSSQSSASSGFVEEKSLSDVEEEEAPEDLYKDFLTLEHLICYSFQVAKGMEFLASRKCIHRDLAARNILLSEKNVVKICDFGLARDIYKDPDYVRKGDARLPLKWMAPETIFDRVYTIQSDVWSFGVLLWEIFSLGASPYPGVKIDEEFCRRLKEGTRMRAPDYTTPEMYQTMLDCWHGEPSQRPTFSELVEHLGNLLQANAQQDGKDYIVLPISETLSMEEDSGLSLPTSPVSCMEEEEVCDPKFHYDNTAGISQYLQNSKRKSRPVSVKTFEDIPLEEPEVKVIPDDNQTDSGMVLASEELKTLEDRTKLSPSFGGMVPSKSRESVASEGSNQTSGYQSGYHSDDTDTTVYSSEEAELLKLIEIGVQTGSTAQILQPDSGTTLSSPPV
Sequence of Protein kinase C beta type (P05771 whole entry): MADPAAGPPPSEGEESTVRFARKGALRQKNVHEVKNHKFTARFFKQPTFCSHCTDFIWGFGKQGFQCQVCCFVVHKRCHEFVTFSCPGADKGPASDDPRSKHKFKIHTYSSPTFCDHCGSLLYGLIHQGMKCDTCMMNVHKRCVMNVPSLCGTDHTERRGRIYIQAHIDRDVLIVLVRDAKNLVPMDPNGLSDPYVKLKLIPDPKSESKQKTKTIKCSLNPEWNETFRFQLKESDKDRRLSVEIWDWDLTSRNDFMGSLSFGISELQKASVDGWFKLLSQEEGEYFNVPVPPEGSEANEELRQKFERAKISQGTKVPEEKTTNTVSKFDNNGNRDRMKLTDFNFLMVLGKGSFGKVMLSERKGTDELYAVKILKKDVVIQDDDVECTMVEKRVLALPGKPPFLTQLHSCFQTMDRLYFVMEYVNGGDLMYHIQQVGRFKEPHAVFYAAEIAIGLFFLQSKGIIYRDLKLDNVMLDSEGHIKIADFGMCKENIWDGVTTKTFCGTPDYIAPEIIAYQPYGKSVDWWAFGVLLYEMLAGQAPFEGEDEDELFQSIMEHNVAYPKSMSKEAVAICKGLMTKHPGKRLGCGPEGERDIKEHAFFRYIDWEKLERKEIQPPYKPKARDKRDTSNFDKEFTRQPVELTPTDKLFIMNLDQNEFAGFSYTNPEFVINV
Sequence of Mitogen-activated protein kinase 1 (P28482 whole entry): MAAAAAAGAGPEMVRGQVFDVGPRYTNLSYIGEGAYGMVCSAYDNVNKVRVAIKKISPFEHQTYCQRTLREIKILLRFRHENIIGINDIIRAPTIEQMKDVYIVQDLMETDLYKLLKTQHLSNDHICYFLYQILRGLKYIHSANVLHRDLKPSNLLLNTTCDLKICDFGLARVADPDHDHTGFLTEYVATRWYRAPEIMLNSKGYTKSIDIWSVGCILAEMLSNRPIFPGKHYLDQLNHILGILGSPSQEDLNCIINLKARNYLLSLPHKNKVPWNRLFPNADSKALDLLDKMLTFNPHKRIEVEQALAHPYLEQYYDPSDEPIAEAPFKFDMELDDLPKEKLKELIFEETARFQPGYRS
Sequence of Casein kinase II (P67870 whole entry): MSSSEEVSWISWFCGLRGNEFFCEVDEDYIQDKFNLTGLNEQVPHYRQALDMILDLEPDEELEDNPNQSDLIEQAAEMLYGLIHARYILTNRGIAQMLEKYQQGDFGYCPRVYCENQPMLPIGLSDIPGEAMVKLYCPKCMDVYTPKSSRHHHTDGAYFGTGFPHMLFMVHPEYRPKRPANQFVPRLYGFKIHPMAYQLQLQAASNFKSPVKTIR
Sequence of Casein kinase II (P68400 whole entry): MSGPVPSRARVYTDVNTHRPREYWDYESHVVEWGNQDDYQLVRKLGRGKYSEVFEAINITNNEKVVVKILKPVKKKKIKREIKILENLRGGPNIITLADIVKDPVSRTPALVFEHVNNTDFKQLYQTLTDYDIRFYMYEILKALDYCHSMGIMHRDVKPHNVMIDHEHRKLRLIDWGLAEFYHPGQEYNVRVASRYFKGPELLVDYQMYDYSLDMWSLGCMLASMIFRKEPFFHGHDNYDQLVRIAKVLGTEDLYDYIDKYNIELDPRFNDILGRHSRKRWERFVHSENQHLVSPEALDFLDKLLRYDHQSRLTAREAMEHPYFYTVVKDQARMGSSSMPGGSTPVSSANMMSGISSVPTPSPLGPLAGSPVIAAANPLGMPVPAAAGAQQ
Sequence of Casein kinase II (P19784 whole entry): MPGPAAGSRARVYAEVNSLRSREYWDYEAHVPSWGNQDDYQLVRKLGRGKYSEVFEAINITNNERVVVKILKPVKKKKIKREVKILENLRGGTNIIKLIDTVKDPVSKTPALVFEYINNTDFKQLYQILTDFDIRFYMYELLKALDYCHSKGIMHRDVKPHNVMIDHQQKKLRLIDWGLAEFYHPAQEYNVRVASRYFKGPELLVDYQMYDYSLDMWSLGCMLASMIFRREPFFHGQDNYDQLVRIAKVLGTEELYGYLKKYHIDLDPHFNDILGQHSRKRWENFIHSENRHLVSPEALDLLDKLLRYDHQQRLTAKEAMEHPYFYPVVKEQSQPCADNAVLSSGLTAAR
Sequence of Cyclin-dependent kinase 4 (P11802 whole entry): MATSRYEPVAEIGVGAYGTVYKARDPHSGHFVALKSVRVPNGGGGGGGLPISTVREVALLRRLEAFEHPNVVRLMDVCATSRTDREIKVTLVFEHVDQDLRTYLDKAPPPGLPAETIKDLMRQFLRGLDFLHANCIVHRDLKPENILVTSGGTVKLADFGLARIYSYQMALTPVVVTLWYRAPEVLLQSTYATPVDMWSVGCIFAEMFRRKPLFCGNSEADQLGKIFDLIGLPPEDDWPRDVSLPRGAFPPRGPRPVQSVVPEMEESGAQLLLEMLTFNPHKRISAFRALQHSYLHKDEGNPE

For `OCCCNc1cc(-c2cncc(Nc3cccc(Cl)c3)n2)ccn1`, the IC50 in [1] and in experiment [2] was 0.5 µM in each case.

For the molecule `OCCCNc1cc(-c2ccnc(Nc3cccc(Cl)c3)n2)ccn1`, the midpoint of inhibition in experiment [2], the IC50, lay at 0.017 µM.

In the case of `OCCCNc1cncc(-c2ncc(Nc3cccc(Cl)c3)cn2)c1`, the IC50 in experiment [1] and in experiment [2] was > 10 µM in each case.

Consider `OCCCNc1ccc(-c2ncncc2Nc2cccc(Cl)c2)cn1`, for which the IC50 in [1] and in experiment [2] was > 10 µM throughout.

As for `OCCCNc1ccc(-c2cncc(Nc3cccc(Cl)c3)n2)nc1`, the IC50 in [1] and in experiment [2] was > 10 µM in each case.

`OCCCNc1cccc(-c2cncc(Nc3cccc(Cl)c3)n2)n1`: the IC50 in experiment [1] and in experiment [2] was > 10 µM each time.

Regarding `OCCCNc1cncc(-c2cncc(Nc3cccc(Cl)c3)n2)n1`, the values for the IC50 in experiment [1] and in experiment [2] were 0.497 µM and > 10 µM, respectively.

As to `OCCCNc1cnccc1-c1cncc(Nc2cccc(Cl)c2)n1`, the IC50 in experiment [1] was 0.761 µM; in experiment [2] it was 2.22 µM.

Turning to `OCCCNc1cncc(-c2cnc(Nc3cccc(Cl)c3)cn2)c1`, the IC50 in experiment [1] and in experiment [2] was > 10 µM each time.

In the case of `OCCCNc1ncc(-c2cncc(Nc3cccc(Cl)c3)n2)s1`, the IC50 in experiment [1] turned out to be 0.708 µM; in [2], 8.08 µM.

Take `OCCCNc1cncc(-c2cncc(Nc3cccc(Cl)c3)n2)c1`: the concentration for half-maximal inhibition (IC50) in experiment [3] was > 10 µM; against Casein kinase II it was > 10 µM; in experiment [4] it was > 10 µM; in experiment [1], 0.084 µM; in [5], > 10 µM; in [6] it was > 10 µM. The IC50 in [7] was 0.21 µM; in experiment [8], 0.005 µM; in the experiment on HeLa, > 10 µM; in [9], > 10 µM.

Regarding `OCCCNc1ncc(-c2cncc(Nc3cccc(Cl)c3)n2)o1`, the IC50 was 2.11 µM in experiment [1] and > 10 µM in experiment [2].

`OCCCNc1cncc(-c2cc(Nc3cccc(Cl)c3)ncn2)c1`: the results for the concentration for half-maximal inhibition (IC50) in experiment [1] and in [2] were > 10 µM and 2.4 µM, respectively.
